Consider eight molecules from paper PMC10580023 (RSC Advances, 2023).

Holding throughout (format): cell-based
The test system of data set [1] is RAW 264.7 cells. Description: Intracellular ROS by DCFH-DA probe in LPS-stimulated macrophages. As to conditions: Mus musculus, RAW264.7, read-out: ROS inhibition rate. Summed up: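 RAW 264.7 macrophages (DMEM/10% FBS, 37 °C, 5% CO₂) pre-treated with test compound for 24 h, then stimulated with LPS 1 μg mL⁻¹ for 4 h. Cells harvested, loaded with DCFH-DA for 30 min at 37 °C in the dark, and washed three times with PBS. DCF fluorescence read on a multimode imaging reader and […]. Mean ± SD of three independent experiments.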

Data set [2] concerns RAW 264.7 cells. Kind of data set: TNF-α secretion by ELISA in LPS-stimulated macrophages. As to conditions: pre-treatment 24 h, then LPS 1 μg mL^−1 for 4 h; ELISA of supernatant.
The test system of data set [3] is RAW 264.7 cells. Description: IL-6 secretion by ELISA in LPS-stimulated macrophages. As to conditions: pre-treatment 24 h, then LPS 1 μg mL^−1 for 4 h; ELISA of supernatant. Summed up: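 RAW 264.7 macrophages (within passage 30) grown in DMEM with 10% FBS and 1% antibiotic-antimycotic at 37 °C, 5% CO2. Test compound at 25, 50 and 100 μM (legend: 0, 25, 50 μM) for 24 h, then LPS 1 μg mL⁻¹ for 4 h. Supernatant IL-6 measured by commercial ELISA kit. Three independent experiments, mean ± SD, compared with the LPS group.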
A general note: In an ELISA, binding on a coated surface is turned into a signal by an enzyme label.

For data set [4], the system named is RAW 264.7 cells. Description: CCK-8 cell viability. Summed up: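 Mouse RAW 264.7 macrophages (passage ≤30) grown in DMEM with 10% FBS and 1% antibiotic-antimycotic at 37 °C under 5% CO₂. Seeded at 10⁵ per well and left overnight. Exposed to test compound at 0–200 μM for 24 h. Viability read with a CCK-8 kit as % cell viability; IC50 calculated by curve fitting. Mean ± SD of three independent experiments.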

Consider `C=C(C[C@@H]1CCOc2ccc(C)cc21)c1ccccc1` [3ac], for which, in the data set on RAW 264.7 cells [1], the inhibition (usually the relative decrease from the control value, in per cent) at 25 µM is -24% and the inhibition at 50 µM turned out to be 23%. Moreover, in the data set with RAW 264.7 cells [2], the “Prevention of LPS-induced TNF-α secretion” value is reported as “no effect”. Turning to `C=C(C[C@@H]1CCOc2ccccc21)c1ccc(C)cc1` [3aj], the “Prevention of LPS-induced IL-6 secretion” value with RAW 264.7 cells [3] is “able to prevent LPS-induced IL-6 secretion”. Also, the “Cytotoxicity (in words)” value in the data set on RAW 264.7 cells [4] is “little cytotoxicity”.

Consider `C=C(C[C@@H]1CCOc2ccccc21)c1ccc(Cl)cc1` [3al], for which the “Prevention of LPS-induced IL-6 secretion” value with RAW 264.7 cells [3] is listed as “able to prevent LPS-induced IL-6 secretion”. On to `C=C(C[C@@H]1CCOc2ccccc21)c1ccccc1C` [3am], for which the inhibition at 50 µM with RAW 264.7 cells [1] worked out at 29%. `C=C(C[C@@H]1CCSc2ccc(OC)cc21)c1ccccc1` [3aw]: in the data set with RAW 264.7 cells [3], the “Prevention of LPS-induced IL-6 secretion” value is on record as “able to prevent LPS-induced IL-6 secretion”. Regarding `C=C(C[C@@H]1CCSc2ccc(C)cc21)c1ccccc1` [3ax], in the data set with RAW 264.7 cells [1], the inhibition at 25 µM stood at 32% and the inhibition at 50 µM was 49%. Besides, in the data set on RAW 264.7 cells [2], the “Prevention of LPS-induced TNF-α secretion” value is “no effect”. `C=C(C[C@@H]1CCSc2ccccc21)c1ccccc1C` [3bd]: the inhibition at 50 µM in the data set with RAW 264.7 cells [1] turned out to be 52%.

Take `Cc1c(C)c2c(c(C)c1O)CCC(C)(C(=O)O)O2` (centres unmarked) [Trolox, reference compound]: in the data set with RAW 264.7 cells [1], the inhibition at 25 µM is -3% and the inhibition at 50 µM is 20%.
